Tests used:
[1] = species: Rattus norvegicus; assay: The compound was evaluated for agonist sensitivity to antagonist NBQX; type: functional
Summary of the method: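 Rat cortical wedges (500-μm, cortex plus corpus callosum) superfused with Mg2+- and Ca2+-free oxygenated Krebs buffer at room temperature; agonist depolarization concentration-response curves recorded with and without 0.5 μM NBQX; pKi calculated from the parallel shift; means ± SEM of at least three experiments.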

[2] = target: T1, Glutamate receptor ionotropic, AMPA (Rattus norvegicus, UniProt P19490+P19491+P19492+P19493); assay: Compound was evaluated for the agonist activity on AMPA receptor in rat cortical wedge preparation; type: functional
[3] = target: T1, Glutamate receptor ionotropic, AMPA; assay: Compound was evaluated for the inhibition of binding of [3H]AMPA to the AMPA receptor; type: protein-complex assay
[4] = target: Glutamate receptor ionotropic, kainate; assay: Compound was evaluated for the inhibition of binding of [3H]-Kainic acid to kianic acid receptor; type: protein-complex assay
[5] = target: Glutamate receptor ionotropic, NMDA 1 (Rattus norvegicus, UniProt P35439); assay: Compound was evaluated for the inhibition of binding of [3H]glycine to NMDA receptor
[6] = target: Glutamate NMDA receptor; assay: Compound was evaluated for the inhibition of binding of [3H]- CPP to NMDA receptor; type: protein-complex assay
[7] = target: Glutamate NMDA receptor; assay: Compound was evaluated for the inhibition of binding of [3H]- MK-801 to NMDA receptor; type: protein-complex assay
[8] = target: T1, Glutamate receptor ionotropic, AMPA; assay: Compound was evaluated for the antagonist activity on AMPA receptor in rat cortical wedge preparation; type: functional

SMILES | Log Ki [1] | EC50 [2] [µM] | IC50 [3] [µM] | IC50 [4] [µM] | IC50 [5] [µM] | IC50 [6] [µM] | IC50 [7] [µM] | Ki [8] [µM]
Cc1onc(O)c1CC(N)C(=O)O (racemic) [(R,S)-AMPA] | -6.56 |  |  |  |  |  |  | 
N[C@@H](Cc1c(O)noc1-c1ccccc1)C(=O)O | -6.3 | 230 | 6 | > 100 | > 100 | > 100 | > 100 | 
N[C@H](Cc1c(O)noc1-c1ccccc1)C(=O)O |  |  | > 100 | > 100 | > 100 | > 100 | > 100 | 286
C=C(C)[C@H]1CN[C@H](C(=O)O)[C@H]1CC(=O)O [KAINIC ACID] | -5.42 |  |  |  | > 100 | > 100 | > 100 | 
NC(Cc1c(O)noc1-c1ccccc1)C(=O)O (racemic) |  | 385 | 35 | > 100 | > 100 | > 100 | > 100 | 
